Laboratory results taken from ChEMBL document CHEMBL1138552, “Synthesis of modified pyrimidine bases and positive impact of chemically reactive substituents on their in vitro antiproliferative activity” (Eur J Med Chem, 2009).

Legend:
HeLa [1] = assay: Growth inhibition of human HeLa cells after 72 hrs by MTT assay; type: functional, cell-based
Summary of the method: (§1)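 Cells were seeded on day 0 at 1 × 10⁴–3 × 10⁴ cells/mL according to doubling time. Compound was added in 10-fold dilutions (10⁻⁸–10⁻⁴ M) from DMSO stocks (final DMSO ≤0.25%, solvent control run) and incubated 72 h. Percentage of growth was calculated, four parallel samples in three experiments. IC50 was derived by linear regression between the concentrations bracketing PG 50; if none fell below, the result was reported as >highest concentration.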

NCI-H460 = assay: Growth inhibition of human H460 cells after 72 hrs by MTT assay; type: functional, cell-based; conditions: NCI-H460, 72 h; summary of the method: as §1
MCF7 = assay: Growth inhibition of human MCF7 cells after 72 hrs by MTT assay; type: functional, cell-based; conditions: MCF7, 72 h
Summary of the method: as §1, with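 “time.” for “time. Compound was added in 10-fold dilutions (10⁻⁸–10⁻⁴ M) from DMSO stocks (final DMSO ≤0.25%, solvent control run) and incubated 72 h.”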

SW-620 = assay: Growth inhibition of human SW620 cells after 72 hrs by MTT assay; type: functional, cell-based; conditions: SW-620, 72 h; summary of the method: as §1
MIA PaCa-2 = assay: Growth inhibition of human MIAPaCa2 cells after 72 hrs by MTT assay; type: functional, cell-based; conditions: MIA PaCa-2, 72 h; summary of the method: as §1
HaCaT = assay: Growth inhibition of human HaCaT cells after 72 hrs by MTT assay; type: cell-based; summary of the method: as §1
HeLa [2] = assay: Cell cycle arrest in human HeLa cells assessed as accumulation at S phase at 20 uM after 72 hrs by flow cytometry; type: functional
Summary of the method: (§2)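 Seeded 2 × 10⁵ cells per well; compound added after 24 h. At 24, 48 and 72 h post-treatment, attached cells were trypsinized and pooled with floating cells. Cells were PBS-washed, fixed in 70% ethanol, then stained with propidium iodide plus RNase A. DNA histograms came from 20 000 events per sample and gave the phase percentages. At least two experiments were run in triplicate, with Student t-test (p < 0.05).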

HeLa [3] = assay: Cell cycle arrest in human HeLa cells assessed as accumulation at subG1 phase at 20 uM after 48 hrs by flow cytometry; type: functional; summary of the method: as §2
HeLa [4] = assay: Cell cycle arrest in human HeLa cells assessed as accumulation at S phase at 20 uM after 24 hrs by flow cytometry; type: functional; summary of the method: as §2
HeLa [5] = assay: Cell cycle arrest in human HeLa cells assessed as accumulation at subG1 phase at 20 uM after 72 hrs by flow cytometry; type: functional; summary of the method: as §2
HeLa [6] = assay: Cell cycle arrest in human HeLa cells assessed as accumulation at subG1 phase at 20 uM after 24 hrs by flow cytometry; type: functional; summary of the method: as §2
HeLa [7] = assay: Cell cycle arrest in human HeLa cells assessed as accumulation at G2/M phase at 20 uM after 72 hrs by flow cytometry; type: functional; summary of the method: as §2
HeLa [8] = assay: Cell cycle arrest in human HeLa cells assessed as accumulation at G2/M phase at 20 uM after 48 hrs by flow cytometry; type: functional; summary of the method: as §2
HeLa [9] = assay: Cell cycle arrest in human HeLa cells assessed as accumulation at G2/M phase at 20 uM after 24 hrs by flow cytometry; type: functional; summary of the method: as §2
HeLa [10] = assay: Cell cycle arrest in human HeLa cells assessed as accumulation at G0/G1 phase at 20 uM after 72 hrs by flow cytometry; type: functional; summary of the method: as §2
HeLa [11] = assay: Cell cycle arrest in human HeLa cells assessed as accumulation at G0/G1 phase at 20 uM after 48 hrs by flow cytometry; type: functional; summary of the method: as §2
HeLa [12] = assay: Cell cycle arrest in human HeLa cells assessed as accumulation at S phase at 20 uM after 48 hrs by flow cytometry; type: functional; summary of the method: as §2
HeLa [13] = assay: Cell cycle arrest in human HeLa cells assessed as accumulation at G0/G1 phase at 20 uM after 24 hrs by flow cytometry; type: functional; summary of the method: as §2
HeLa [14] = assay: Cell cycle arrest in human HeLa cells assessed as accumulation at subG1 phase at 10 uM after 48 hrs by flow cytometry; type: functional
Summary of the method: (§3)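 HeLa cells seeded at 2 × 10⁵ per well; compound added after 24 h. At 24, 48 and 72 h, attached and floating cells were pooled, PBS-washed, fixed in 70% ethanol, then stained with propidium iodide plus RNase A. Flow cytometry counted 20 000 events, and phase percentages came from DNA histograms. At least two experiments in triplicate; Student t-test (p < 0.05).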

HeLa [15] = assay: Cell cycle arrest in human HeLa cells assessed as accumulation at G0/G1 phase at 10 uM after 72 hrs by flow cytometry; type: functional; summary of the method: as §3
HeLa [16] = assay: Cell cycle arrest in human HeLa cells assessed as accumulation at G0/G1 phase at 10 uM after 48 hrs by flow cytometry; type: functional; summary of the method: as §3
HeLa [17] = assay: Cell cycle arrest in human HeLa cells assessed as accumulation at G2/M phase at 10 uM after 72 hrs by flow cytometry; type: functional; summary of the method: as §3
HeLa [18] = assay: Cell cycle arrest in human HeLa cells assessed as accumulation at S phase at 10 uM after 48 hrs by flow cytometry; type: functional; summary of the method: as §3
HeLa [19] = assay: Cell cycle arrest in human HeLa cells assessed as accumulation at G0/G1 phase at 10 uM after 24 hrs by flow cytometry; type: functional; summary of the method: as §3
HeLa [20] = assay: Cell cycle arrest in human HeLa cells assessed as accumulation at G2/M phase at 10 uM after 48 hrs by flow cytometry; type: functional; summary of the method: as §3
HeLa [21] = assay: Cell cycle arrest in human HeLa cells assessed as accumulation at S phase at 10 uM after 72 hrs by flow cytometry; type: functional; summary of the method: as §3
HeLa [22] = assay: Cell cycle arrest in human HeLa cells assessed as accumulation at S phase at 10 uM after 24 hrs by flow cytometry; type: functional; summary of the method: as §3
HeLa [23] = assay: Cell cycle arrest in human HeLa cells assessed as accumulation at G2/M phase at 10 uM after 24 hrs by flow cytometry; type: functional; summary of the method: as §3
HeLa [24] = assay: Cell cycle arrest in human HeLa cells assessed as accumulation at subG1 phase at 10 uM after 24 hrs by flow cytometry; type: functional; summary of the method: as §3
HeLa [25] = assay: Cell cycle arrest in human HeLa cells assessed as accumulation at subG1 phase at 10 uM after 72 hrs by flow cytometry; type: functional; summary of the method: as §3

Row | SMILES | IC50 (HeLa [1]) [µM] | IC50 (NCI-H460) [µM] | IC50 (MCF7) [µM] | IC50 (SW-620) [µM] | IC50 (MIA PaCa-2) [µM] | further results
1 | Cc1c(I)c(=O)[nH]c(=O)n1COC(CO)CO [IODMETACYCLUR] | 73 | > 100 | > 100 | > 100 | > 100 | –
2 | O=C(CCl)Nc1cn(COC(CO)CO)c(=O)[nH]c1=O | 12 | 24 | 32 | 19 | 18 | IC50 (HaCaT): > 100 µM
3 | Nc1cn(COC(CO)CO)c(=O)[nH]c1=O | > 100 | > 100 | > 100 | > 100 | > 100 | –
4 | O=C(CCl)Nc1c[nH]c(=O)[nH]c1=O | 4 | 14 | 15 | 12 | 17 | Activity (HeLa [2]): 48%; IC50 (HaCaT): > 100 µM; Activity (HeLa [3]): 14%; Activity (HeLa [4]): 43%; Activity (HeLa [5]): 25%; Activity (HeLa [6]): 12%; Activity (HeLa [7]): 8%; Activity (HeLa [8]): 7%; Activity (HeLa [9]): 6%; Activity (HeLa [10]): 50%; Activity (HeLa [11]): 48%; Activity (HeLa [12]): 45%; Activity (HeLa [13]): 50%
5 | O=c1[nH]c(=O)n(COC(CO)CO)cc1I [IODACYCLUR] | 30 | > 100 | > 100 | > 100 | > 100 | –
6 | CC(C)(C)OC(=O)NCCNCC(=O)Nc1c[nH]c(=O)[nH]c1=O | 50 | > 100 | > 100 | 50 | 50 | –
7 | Cn1ccc(N)nc1=O | 12 | > 100 | > 100 | > 100 | > 100 | –
8 | N[C@H](CSCC(=O)Nc1c[nH]c(=O)[nH]c1=O)C(=O)O | 86 | > 100 | > 100 | 70 | 80 | –
9 | COc1ccc(CSCCN(CCSCc2ccc(OC)cc2)CC(=O)Nc2c[nH]c(=O)[nH]c2=O)cc1 | 4 | 76 | > 100 | 70 | 3 | Activity (HeLa [2]): 44%; IC50 (HaCaT): 9 µM; Activity (HeLa [3]): 24%; Activity (HeLa [4]): 24%; Activity (HeLa [5]): 58%; Activity (HeLa [6]): 17%; Activity (HeLa [7]): 13%; Activity (HeLa [8]): 13%; Activity (HeLa [9]): 20%; Activity (HeLa [10]): 43%; Activity (HeLa [11]): 59%; Activity (HeLa [12]): 27%; Activity (HeLa [13]): 56%
10 | O=c1[nH]c(=O)n(COC(CO)CO)cc1O | > 100 | > 100 | > 100 | > 100 | > 100 | –
11 | CSc1cc[nH]c(=O)n1 | > 100 | > 100 | > 100 | > 100 | > 100 | –
12 | Cn1cc(CO)c(N)nc1=O | > 100 | > 100 | > 100 | > 100 | > 100 | –
13 | Cc1ccc(S(=O)(=O)Nc2ccn(C)c(=O)n2)cc1 | > 100 | > 100 | > 100 | > 100 | > 100 | –
14 | O=c1[nH]cc(F)c(=O)[nH]1 [FLUOROURACIL] | 4 | 2 | – | 9 | 10 | Activity (HeLa [14]): 12%; Activity (HeLa [15]): 57%; IC50 (HaCaT): 0.4 µM; Activity (HeLa [16]): 59%; Activity (HeLa [17]): 0%; Activity (HeLa [18]): 41%; Activity (HeLa [19]): 60%; Activity (HeLa [20]): 0%; Activity (HeLa [21]): 43%; Activity (HeLa [22]): 39%; Activity (HeLa [23]): 1%; Activity (HeLa [24]): 10%; Activity (HeLa [25]): 26%
15 | O=c1ccn(COC(CO)CO)c(=O)[nH]1 | > 100 | > 100 | > 100 | > 100 | > 100 | –
16 | NCC(=O)Nc1c[nH]c(=O)[nH]c1=O | > 100 | > 100 | > 100 | > 100 | > 100 | –
17 | Cc1ccc(S(=O)(=O)Nc2cc[nH]c(=O)n2)cc1 | > 100 | > 100 | 27 | > 100 | > 100 | –
18 | O=c1nc(NO)cc[nH]1 [N4-hydroxycytosine] | > 100 | > 100 | > 100 | > 100 | > 100 | –
19 | Cc1cc(=O)[nH]c(=O)n1COC(CO)CO | > 100 | > 100 | > 100 | > 100 | > 100 | –
